# Shown are actives, neighbours in structure and some others; about 2.3% of the full set was active somewhere.
# CSN inh: blocks human CSN-mediated cullin deneddylation; Purified CSN, SCF-Nedd8-OG deneddylation, fluorescence polarization; Q92905; hit rate 0.38% among 360,000; inhibition, % at 12.5 µM;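 active = pattern-corrected inhibition above about 35%, with an unprinted fluorescence ratio check between 0.5 and 1.5, limit read from the data, passing the limit was not always enough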;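 note: 0% = enzyme with substrate and 100% = substrate without enzyme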
#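 Schedule: reaction 90 min, room temperature / Assay system: HEK293T-derived human Csn5 enzyme / Input: Csn5 at 0.24 nM final / Measure: inhibition of Csn5 cleavage, % / Control set: substrate-only high control, full reaction low control / Technique: fluorescence polarization of the substrate / Buffer or medium: Tris/NaCl/DTT buffer, pH 7.5 / Reagent: SCFSkp2-Nedd8OG substrate at 10 nM final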
# MT1-MMP act inh: blocks activation of human MT1-MMP | P50281 | hit rate 0.061% among 360,000 | GFP/RFP ratio change, % at 20 µM | HT1080 RFP-PRO-GFP cells, GFP/RFP ratio fluorescence, overnight; percent of plate control window, DMSO zero;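 active = GFP/RFP ratio change of at least 30% with cell ATP level not reduced by more than half and red fluorescence within 50% of control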
#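 Material – HT1080 RFP-PRO-GFP cells · Control set – DMSO wells and RFP-L50D-GFP cells · Incubation – overnight cell settling, then overnight compound exposure, 37 °C, 5% CO2 · Compound dosing – single-point 20 µM compound, 1% DMSO · Read-out – GFP/RFP fluorescence ratio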
# DNMT1 inh: blocks human DNA methyltransferase DNMT1 | DNMT1 molecular beacon, Hinp1I cleavage, fluorescence | inhibition (reported as % activation of signal), % at 10 µM | hit rate 0.83% among 360,000; in the data active = inhibition above about 50%
# SKN-1 inh: C. elegans SKN-1 inhibition | C. elegans VP596 Pgst-4::GFP/RFP ratio, acrylamide-induced, 24 h | inhibition, % at 21.8 µM | hit rate 0.49% among 360,000 | AID 624304;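 active = interference check ratio from 0.5 to 1.5 plus GFP to RFP signal ratio inhibition reaching or exceeding a fixed threshold, cut at about 30% in these data, passing the limit was not always enough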
# SUMO1 PPI mod: SUMO1-SIM interaction modulation; SUMO1 binding to a labelled peptide, TR-FRET, 1 h; inhibition, % at 20 µM; hit rate 0.33% among 360,000; in the data active = inhibition above about 37%
# Target sequence (P63165 whole entry, looked up): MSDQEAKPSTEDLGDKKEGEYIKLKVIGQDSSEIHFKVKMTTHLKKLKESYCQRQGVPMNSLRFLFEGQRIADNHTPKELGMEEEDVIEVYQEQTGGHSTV
# Rpn11 block: Rpn11 (human) deubiquitinase inhibition; inhibition, % at 20 µM; hit rate 0.59% among 360,000; human 26S proteasome, Ub4-pepOG fluorescence polarization; 20S core pre-blocked with epoxomicin; O00487;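 active = inhibition at 20 µM, scaled to each plate's controls, above about 33%, limit read from the data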
# Target sequence (O00487 whole entry, looked up): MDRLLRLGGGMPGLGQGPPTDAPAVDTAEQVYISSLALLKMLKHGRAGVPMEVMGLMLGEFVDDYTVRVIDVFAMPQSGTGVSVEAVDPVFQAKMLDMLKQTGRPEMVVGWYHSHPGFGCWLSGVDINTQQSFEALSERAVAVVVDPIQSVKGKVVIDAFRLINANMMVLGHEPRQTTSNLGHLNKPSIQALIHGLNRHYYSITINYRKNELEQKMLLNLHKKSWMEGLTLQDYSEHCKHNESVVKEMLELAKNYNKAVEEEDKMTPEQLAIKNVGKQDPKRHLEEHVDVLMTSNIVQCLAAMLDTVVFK
# * hit, by the source's call; nt = not tested or not shown.
SMILES,CSN inh,MT1-MMP act inh,DNMT1 inh,SKN-1 inh,SUMO1 PPI mod,Rpn11 block
COc1ccc(Cc2nc3ccccc3n2CC(=O)N/N=C/c2ccc(C)cc2O)cc1OC,60*,0,-7,10,1,21
Cc1ccc(S(=O)(=O)N2C3CCCCC3O[C@H]2CC(=O)c2cccs2)cc1 (stereo partly specified),1,-1,nt,-5,-1,nt
O=C(Nc1nc2c(ccc3ccccc32)s1)c1ccco1,-1,-9,1,81*,-8,-10
COCCCNC(=O)COc1ccc2oc3c(c2c1)CCCC3,1,1,0,36*,4,1
C(=C\c1ccc2ccccc2n1)/c1ccccc1,3,4,4,84*,-24,5
CCN(CC)C(=O)c1cccc(-c2csc(C(NC(C)=O)c3cccc(OC)c3)n2)c1 (stereo unspecified),0,3,-1,-9,-7,3
CN(C)/C=C/C(=O)c1ccc(OCCN(C)c2ccccn2)cc1,2,1,-1,-5,18,0
CCCCCNC(=O)C(c1cccc2ccccc12)n1c(=O)c(-c2cc3ccccc3[nH]2)nc2ccccc21 (stereo unspecified),4,1,nt,1,5,nt
CC(=O)NC(=S)NNC(=O)C(c1ccccc1)c1ccccc1,77*,6,-2,-4,0,2
O=C(Nc1ccc(F)cc1)Nc1ccc(N2CCOCC2)c2nonc12,-7,4,1,11,-11,7
CCc1ccc(C(=O)Nc2ccc3nc(C)ccc3c2)cc1,3,5,-6,44*,-4,-2
CCCC(NC(=O)CCc1c(C)c2cc3c(C)c(C)oc3cc2oc1=O)C(=O)NC(Cc1ccc(Cl)cc1)C(=O)O (stereo unspecified),37*,4,3,0,8,-3
N#C/C(=C\c1ccc(Cl)cc1)c1nc(-c2ccco2)cs1,-12,0,-3,52,-4,1
CCOc1ccc(NC(=O)Nc2ccc3nsnc3c2)cc1,-3,2,0,-3,-12,-5
CC(C)c1ccc(C(=O)Nc2ccc(CN3CCOCC3)cc2)cc1,-1,4,2,70*,-3,-1
CCCCCCCCCCCCCCCC[n+]1ccccc1,4,-7,-1,18,-9,81*
N#C/C(=C\c1ccc(O)c(O)c1)C(=O)NCCc1ccccc1,-3,2,3,-14,-19,17
CCCCN1C(=O)C(CC(=O)NCc2cccc3ccccc23)CC(C(=O)N(C(C)C)C(C)C)=C1C (stereo unspecified),-2,1,nt,-16,4,nt
O=C1/C(=C/c2ccc(F)c(F)c2)CSc2sccc21,-4,-4,-1,15,0,-5
O=C(COc1ccc(/C=N/NC(=O)c2ccccc2O)cc1)Nc1ccc([N+](=O)[O-])cc1,43*,4,7,4,0,13
Cc1ccc(-c2csc3ncn(CC#N)c(=O)c23)cc1C,9,1,21,17,23,8
Cc1sc2nc3n(c(=O)c2c1C)CCCS3,2,0,-1,7,0,-3
COC(=O)N/N=C(\CCC(=O)O)c1cccs1,90*,-1,-11,-4,13,1
Cn1cccc1CC(=O)N/N=C/C=C/c1ccccc1,8,2,-11,-1,-4,2
Cc1cc(C(=O)N/N=C/c2ccc(-c3cccc([N+](=O)[O-])c3)o2)n[nH]1,4,-3,13,-1,-16,2
